T cruzi inh = T. cruzi replication inhibition | T. cruzi beta-gal in NIH3T3, luminescence, 90 h | inhibition, % (test concentration not listed) | actives 1.4% (n = 300,000);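 active = mean inhibition across valid replicates above about 55%, limit read from the data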;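 also: signal also drops with host cell toxicity which is not excluded here; higher percent means less beta-gal luminescence so fewer parasites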
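compound dosing = single 50 nL compound addition per well in DMSO | material = NIH/3T3 host cells with β-galactosidase reporter T. cruzi | input = 5,000 host fibroblasts per well | timing = ≥90 h infection period, 3 h prior cell attachment | read-out basis = percent inhibition of parasite-derived β-gal signal | detection = GalScreen β-gal luminescence, detergent lysis, 60 min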
NALP1 inh = NALP1 inhibition; AID 2071; inhibition, % at 10 µM; actives 0.61% (n = 280,000); S. cerevisiae NALP1/ASC/caspase-1 growth, X-gal OD620, 72 h; in the data active = inhibition mostly above about 24%, no sharp cut-off; inactive = mostly below about 32%
PolyA inh = blocks polyadenylation in yeast reporter cells | actives 0.02% (n = 300,000) | AID 1875 | S. cerevisiae SKY197-pL101 polyadenylation reporter, beta-gal luminescence; efflux-impaired pdr1/pdr3 knockout yeast; score 100 = 6 SD above DMSO | activity score, % at 12 µM;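 active = lowest replicate activity score at least 50, where 100 means six control SD above control mean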;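 also: yeast exposed to compound for 9 h at 30 °C; higher score means more reporter readthrough which indicates perturbed polyadenylation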
NLRP3 yeast inh = NALP3 inhibition in yeast | Yeast reconstituted NLRP3/ASC/caspase-1, beta-gal luminescence, 24 h | AID 2825 | inhibition, % at 10 µM | actives 0.39% (n = 330,000);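 active = inhibition of 50% or more; inactive = inhibition below 50%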
Lmaj promast = inhibitors of Leishmania major promastigote growth. Leishmania major promastigotes, resazurin fluorescence viability. inhibition, % at 10 µM. actives 9% (n = 200,000). AID 1063;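 also: promastigotes grown with compound for 44 hours at 28 °C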
Calb FLC = affects C. albicans growth with fluconazole | C. albicans CaCi-2 + fluconazole, Alamar Blue growth, 48 h | actives 0.57% (n = 300,000) | growth inhibition, % (no concentration beside the values);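 active = growth inhibition above about 58% in most replicates, limit read from the data, passing the limit was not always enough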;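 also: all wells also contain fluconazole at 8 µg/ml as a sub-toxic cotreatment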
NALP3 yeast conf = NALP3 inhibition confirmation in yeast. shares compounds with NLRP3 yeast inh. yeast expressing human NALP3, luminescence. inhibition, % at 10 µM. actives 81% (n = 1,300); in the data active = inhibition above about 48%
Casp1-ASC yeast = counter-screen for NALP3 inhibitors: yeast caspase-1-ASC; shares compounds with NLRP3 yeast inh; yeast expressing Caspase-1-ASC, luminescence counter screen; inhibition, % at 10 µM; actives 66% (n = 1,000); AID 488784
NALP3 retest = yeast NALP3 inhibition, confirmed on retest. shares compounds with NLRP3 yeast inh. inhibition, % at 10 µM. actives 53% (n = 1,000). AID 488794. yeast expressing human NALP3, luminescence read-out
Hits are given with their value; . = inactive; ? = inconclusive; / = no result given. The sample as a whole holds a higher share of hits than the screen did. Rule as the data show it, unless noted: active = inhibition above about 50%; inactive = the rest.

SMILES	T cruzi inh	NALP1 inh	PolyA inh	NLRP3 yeast inh	Lmaj promast	Calb FLC	NALP3 yeast conf	Casp1-ASC yeast	NALP3 retest
O=[N+]([O-])c1ccc(OCCN2CCCCCC2)cc1	.	.	.	.	.	.	/	/	/
COC(=O)c1cccc(NC(=O)CN2C(=O)c3ccccc3C2=O)c1	.	.	.	.	/	.	/	/	/
O=C1C2C3C=CC(C3=C3CCCCC3)C2C(=O)N1c1ccccc1 (stereo unspecified)	.	.	.	57.7	.	/	65.0	.	.
C/C(=N\NC(=S)NCCc1ccccc1)c1ccc(Cl)cc1Cl	/	.	.	58.3	/	.	.	76.8	58.1
O=C(NC(=S)/C(=C1\CCCCCN1)[N+](=O)[O-])c1ccccc1	/	/	/	58.7	/	/	54.2	64.2	.
CCOC(=O)c1cc(C(=O)c2cccs2)n2ccc(C(C)=O)cc12	.	.	.	54.0	.	.	51.0	51.6	.
CC1CC(C)CN(c2ccc(-n3cnnn3)cc2[N+](=O)[O-])C1 (stereo unspecified)	.	.	.	.	.	.	/	/	/
CCOc1cc(/C=N/N2CCOCC2)ccc1OCc1ccc(C(=O)OC)o1	.	.	.	.	.	.	/	/	/
C=CCn1cc(C(=O)N2CCN(CC)CC2)c(=O)c2cc(S(=O)(=O)N(CC)CC)ccc21	.	.	.	.	/	.	/	/	/
O=C(NC(=S)NNC(=O)c1ccccc1O)c1ccc(F)cc1	.	.	.	50.4	/	.	66.8	.	52.1
Cc1cccc(N2CCN(C(=O)Cn3sc4nc(C)cc(C)c4c3=O)CC2C)c1 (stereo unspecified)	.	.	.	.	.	.	/	/	/
COC(=O)C1=C(C)N(C)C(C)=C(C(=O)OC)C1c1ccncc1	.	.	.	.	.	.	/	/	/
N#C/C(=C(/O)COc1ccccc1)c1nc2ccccc2s1	.	.	.	.	.	.	/	/	/
O=S(=O)(c1ccc(Cl)s1)N1CCN(CCc2ccccc2)CC1	.	.	.	60.0	/	.	76.3	63.0	53.2
COCCOC(=O)C1=C(C)NC(=O)NC1c1cn(-c2ccccc2)nc1-c1cccs1 (stereo unspecified)	.	.	.	.	.	.	/	/	/
Cn1nc(-c2ccccc2)c(C(=O)Nc2ccc(C(F)(F)F)cc2)c1Cl	.	.	.	.	.	.	/	/	/
c1ccc(-c2ccc(-c3cn4c(n3)CCC4)cc2)cc1	.	51.3	.	65.9	.	.	68.4	86.8	73.5
O=C1c2ccccc2C(=O)N1CCCCN1CCN(CCCCN2C(=O)c3ccccc3C2=O)CC1	/	/	/	/	.	/	/	/	/
CCCN(CCC)S(=O)(=O)c1ccc2c(c1)CCCN2C(C)=O	.	.	.	.	.	.	/	/	/
COc1cc(C)c(NC(=O)COc2cccc3c2OC(C)(C)C3)cc1OC	/	/	/	.	/	/	/	/	/
O=C(CCNC(=O)c1ccc([N+](=O)[O-])cc1)Nc1nccs1	.	.	.	.	.	.	/	/	/
O=C(/C=C/c1cccc(F)c1)OCC(=O)N1CCc2ccccc21	/	/	/	.	/	/	/	/	/
Cn1c(=NC(=O)COc2ccccc2)sc2ccccc21	.	.	.	59.8	.	.	.	/	/
Cc1ccc(-c2csc3ncnc(N4CCN(C(=O)c5ccco5)CC4)c23)cc1	/	/	/	.	/	/	/	/	/
COCCCNC(=O)c1ccc(-c2csc(C)n2)cc1	.	.	.	.	.	.	/	/	/
SMILES	T cruzi inh	NALP1 inh	PolyA inh	NLRP3 yeast inh	Lmaj promast	Calb FLC	NALP3 yeast conf	Casp1-ASC yeast	NALP3 retest
COc1ccc(N=C2S/C(=C\c3ccc(N4CCOCC4)o3)C(=O)N2CCc2c[nH]c3ccccc23)cc1	56.4	.	.	57.2	100.5	.	53.5	/	/
CCCC1CCC(c2ccc(C(=O)NN)cc2)CC1 (stereo unspecified)	.	.	.	51.5	.	.	.	/	/
O=c1c2cc(Br)ccc2nc(-c2ccc([N+](=O)[O-])cc2)n1O	.	.	.	52.9	.	109.7	78.6	.	62.1
CN1CCN(S(=O)(=O)c2ccc(-c3ccc(S(=O)(=O)N4CCN(C)CC4)cc3)cc2)CC1	/	.	/	/	/	/	/	/	/
CCN(CC)S(=O)(=O)c1ccc(C(=O)Nc2cc(C)cc(C)c2)cc1	.	.	.	50.6	.	.	51.6	.	.
Cc1cccc(C)c1NC(=O)C(C)N (stereo unspecified)	.	/	.	55.4	/	.	58.6	.	.
CCCCOc1ccc(C2/C(=C(\O)c3ccc4c(c3)OCCO4)C(=O)C(=O)N2CCCN2CCOCC2)cc1 (stereo unspecified)	.	.	.	59.5	/	.	54.9	68.3	53.5
O=C(NCCc1nnc2ccc(SCC(=O)N3CCCC3)nn12)c1ccc(F)cc1	.	.	.	.	/	.	/	/	/
CC(C)(C)c1ccc(C(=O)NC(=S)N2CCCC2)cc1	.	.	.	62.9	/	.	49.2	80.4	71.0
NCCC(=O)N1c2ccccc2Sc2ccccc21	.	35.9	.	68.4	/	.	78.2	62.4	76.6
CCN(CC)S(=O)(=O)c1ccc(N2CCCC2)c(NC(=O)Cc2cc(OC)c(OC)c(OC)c2)c1	.	.	.	.	/	.	/	/	/
O=c1c2ccc(Cl)cc2nc(-c2ccc([N+](=O)[O-])cc2)n1O	.	.	.	57.4	.	86.9	81.4	62.2	53.8
N#C/C(=C\c1cccnc1)C(=O)Nc1ccc(Cl)cc1	.	.	.	.	/	.	/	/	/
Cc1sc2ncnc(Oc3ccc(-n4ccnc4)cc3)c2c1C	.	.	.	53	.	.	61	69	.
CCCNC(=O)c1ccc(-c2nc3ccccc3s2)s1	.	.	.	58	.	.	76	.	.
Cc1cccc(OCCn2ccnc2)c1	.	/	.	.	/	.	/	/	/
O=C(c1cc(COc2c(F)cccc2F)on1)N(Cc1ccccc1)CC1CC1	.	.	.	.	/	.	/	/	/
Cn1nc(-c2ccccc2)c(C(=O)Nc2ccc(Cl)cc2)c1Cl	.	.	.	81.3	.	.	86.2	54.7	.
OCCC1CN(Cc2ccccc2-c2ccco2)CCN1Cc1ccccc1 (stereo unspecified)	.	.	.	.	.	.	/	/	/
O=C(Nc1ccccc1)c1ccc(S(=O)(=O)N2CCCCC2)cc1	.	.	.	51.6	.	.	63.5	.	.
O=C(/C=C/c1ccccc1)c1c[nH]c2ccccc12	.	.	.	50.2	/	.	62.6	/	/
Cc1csc(=Nc2cccnc2)n1CC1CCCCC1	.	.	.	.	.	.	.	/	/
CC(=O)Oc1ccc(Oc2ccc(-c3noc(C)n3)cc2)cc1	.	.	?	56.4	.	.	72.2	70.1	56.2
CCC(C)[C@H]1COCCS(=O)(=O)N1Cc1ccc(Br)cc1 (stereo partly specified)	.	.	.	.	/	.	/	/	/

Bioassay records: PubChem BioAssay, several laboratories
